The source made the active and inactive calls. The calls are words filed in the database; no cut-off is given here.
How the values were obtained:
[1] = test system: Influenza A virus; assay: Antiviral activity against Influenza A virus A/WSN/33/H1N1 infected in MDCK cells assessed as reduction in virus-induced cytopathic effect after 40 hrs by CellTiter-Glo assay; type: functional, organism-based; conditions: A/WSN/33/H1N1, MDCK
Outline: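 MDCK cells seeded overnight, infected with influenza A/WSN/33 (H1N1) at MOI 0.1. Kept in DMEM with 1% FBS, test compound, TPCK-treated trypsin and 1% final DMSO for 40 h. Cell viability read by CellTiter-Glo luminescence. IC50 taken from dose-response.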

[2] = test system: Influenza A virus; assay: Antiviral activity against Influenza A virus A/WSN/33/H1N1 infected in MDCK cells assessed as reduction in virus-induced cytopathic effect at 50 uM after 40 hrs by CellTiter-Glo assay; type: functional, organism-based
Outline: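 Single-concentration screen at 50 μM final. MDCK cells infected with A/WSN/33 (H1N1) at MOI 0.1 in DMEM/1% FBS with TPCK-trypsin for 40 h, viability by CellTiter-Glo. 0.5% DMSO final as negative control, oseltamivir as positive control. Triplicate experiments, standard deviations shown.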

[3] = Cytotoxicity against MDCK cells after 40 hrs by CellTiter-Glo assay; type: cell-based, Canis lupus familiaris; conditions: dog
Outline: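 MDCK cells grown overnight in medium with 1% FBS, then exposed to increasing compound concentrations for 40 h. Viability measured by CellTiter-Glo luminescence, and CC50 derived from it.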

[4] = test system: MDCK; assay: Cytotoxicity against MDCK cells at 50 uM after 40 hrs by CellTiter-Glo assay; type: cell-based, Canis lupus familiaris; conditions: dog
Outline: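 Single-concentration toxicity screen at 50 μM final on MDCK cells for 40 h, read by CellTiter-Glo. 0.5% DMSO final as negative control. Triplicate experiments, standard deviations shown.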

[5] = biological target: Hemagglutinin (Influenza A virus (A/Puerto Rico/8/1934(H1N1)), UniProt P03452); assay: Binding affinity to recombinant Influenza A virus (A/California/04/2009 (H1N1)) hemagglutinin by SPR assay
Outline: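 HA immobilised on the sensor chip to about 16,000 RU. Compounds injected as analytes at various concentrations in PBS-P running buffer (10 mM phosphate, 2.7 mM KCl, 137 mM NaCl, 0.05% P20, […]), with 60 s contact and 60 s dissociation. KD determined.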

[6] = biological target: Hemagglutinin (Influenza A virus) (UniProt B4URE7); assay: Inhibition of Influenza A virus A/WSN/33/H1N1 HA-mediated hemagglutination of chicken RBC measured after 30 mins
Outline: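 Compound serially diluted 3-fold in saline and mixed with an equal volume of A/WSN/33 virus (2 HA units). Freshly prepared chicken RBCs (1% v/v in saline) added. Incubated 30 min at room temperature, then agglutination scored visually. PBS as negative control, anti-HA antibody tested in parallel.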

Hemagglutinin (Influenza A virus (A/Puerto Rico/8/1934(H1N1)), UniProt P03452), sequence (P03452 whole entry): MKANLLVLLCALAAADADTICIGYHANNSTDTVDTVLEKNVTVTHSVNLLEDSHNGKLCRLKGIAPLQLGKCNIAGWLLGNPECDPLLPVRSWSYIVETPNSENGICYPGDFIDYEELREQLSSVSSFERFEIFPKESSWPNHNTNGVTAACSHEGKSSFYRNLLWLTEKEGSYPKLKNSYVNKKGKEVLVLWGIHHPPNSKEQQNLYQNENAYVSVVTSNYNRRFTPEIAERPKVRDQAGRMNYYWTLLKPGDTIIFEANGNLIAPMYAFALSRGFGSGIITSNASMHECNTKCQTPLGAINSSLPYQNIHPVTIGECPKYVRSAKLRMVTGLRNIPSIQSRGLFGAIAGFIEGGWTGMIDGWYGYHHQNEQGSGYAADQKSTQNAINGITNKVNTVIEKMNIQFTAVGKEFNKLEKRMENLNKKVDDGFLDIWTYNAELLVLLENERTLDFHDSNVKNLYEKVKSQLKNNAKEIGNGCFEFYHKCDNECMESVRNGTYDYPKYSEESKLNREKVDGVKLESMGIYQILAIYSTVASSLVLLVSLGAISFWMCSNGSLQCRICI
Hemagglutinin (Influenza A virus), sequence (B4URE7 as listed by the source): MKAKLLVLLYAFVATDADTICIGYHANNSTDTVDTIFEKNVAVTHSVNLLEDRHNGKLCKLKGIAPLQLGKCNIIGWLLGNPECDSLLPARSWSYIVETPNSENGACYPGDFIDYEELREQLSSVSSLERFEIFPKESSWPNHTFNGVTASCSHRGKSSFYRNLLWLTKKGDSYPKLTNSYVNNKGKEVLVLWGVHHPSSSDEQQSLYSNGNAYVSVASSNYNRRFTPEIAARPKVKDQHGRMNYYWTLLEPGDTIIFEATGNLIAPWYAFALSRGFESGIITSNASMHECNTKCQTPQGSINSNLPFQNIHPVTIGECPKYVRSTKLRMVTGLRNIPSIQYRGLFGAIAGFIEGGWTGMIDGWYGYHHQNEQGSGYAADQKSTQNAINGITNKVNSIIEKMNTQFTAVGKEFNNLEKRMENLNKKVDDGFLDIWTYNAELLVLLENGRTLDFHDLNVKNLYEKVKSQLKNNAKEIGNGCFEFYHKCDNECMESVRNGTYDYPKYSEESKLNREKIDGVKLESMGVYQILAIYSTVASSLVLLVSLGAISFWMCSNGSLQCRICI

Row | SMILES | IC50 [1] | Activity [2] | CC50 at 40 h [3] | Activity [4] | Kd [5] | inhibition [6]
1 | C=C(C)[C@@H]1CC[C@]2(C(=O)NCCNC(=O)c3ccccc3O)CC[C@]3(C)[C@H](CC[C@@H]4[C@@]5(C)CC[C@H](O)C(C)(C)[C@@H]5CC[C@]43C)[C@@H]12 | 9.55 µM | Active | > 100 µM | Non-Toxic |  | 
2 | C[C@H]1[C@H](C)CC[C@]2(C(=O)O)CC[C@]3(C)C(=CC[C@@H]4[C@@]5(C)CC[C@H](O)C(C)(C)[C@@H]5CC[C@]43C)[C@H]12 [URSOLIC ACID] |  |  |  |  | 46.5 µM | 
3 | C=C(C)[C@@H]1CC[C@]2(C(=O)NCCNC(=O)c3cc(O)c(O)c(O)c3)CC[C@]3(C)[C@H](CC[C@@H]4[C@@]5(C)CC[C@H](O)C(C)(C)[C@@H]5CC[C@]43C)[C@@H]12 |  | Active |  | Toxic |  | 
4 | C=C(C)[C@@H]1CC[C@]2(C(=O)NCCNC(=O)/C=C/c3ccc(O)cc3)CC[C@]3(C)[C@H](CC[C@@H]4[C@@]5(C)CC[C@H](O)C(C)(C)[C@@H]5CC[C@]43C)[C@@H]12 | 15.7 µM | Active | > 100 µM | Non-Toxic |  | 
5 | C[C@H]1[C@H](C)CC[C@]2(C(=O)NCCNC(=O)c3ccccc3O)CC[C@]3(C)C(=CC[C@@H]4[C@@]5(C)CC[C@H](O)C(C)(C)[C@@H]5CC[C@]43C)[C@H]12 | 5.8 µM | Active | > 100 µM | Non-Toxic | 15.6 µM | Dose-dependent effect
6 | CCOC(=O)C1=C[C@@H](OC(CC)CC)[C@H](NC(C)=O)[C@@H](N)C1 [OSELTAMIVIR] | 16.5 µM |  | > 200 µM |  |  | 
7 | CC1(C)CC[C@]2(C(=O)NCCNC(=O)c3cc(O)c(O)c(O)c3)CC[C@]3(C)C(=CC[C@@H]4[C@@]5(C)CC[C@H](O)C(C)(C)[C@@H]5CC[C@]43C)[C@@H]2C1 |  |  |  | Toxic |  | 
8 | CC1(C)CC[C@]2(C(=O)NCCNC(=O)c3ccccc3O)[C@H](O)C[C@]3(C)C(=CC[C@@H]4[C@@]5(C)CC[C@H](O)C(C)(C)[C@@H]5CC[C@]43C)[C@@H]2C1 | 5.84 µM | Active | > 100 µM | Non-Toxic |  | 
9 | CC1(C)CC[C@]2(C(=O)NCCNC(=O)c3cc(OCc4ccccc4)c(OCc4ccccc4)c(OCc4ccccc4)c3)[C@H](O)C[C@]3(C)C(=CC[C@@H]4[C@@]5(C)CC[C@H](O)C(C)(C)[C@@H]5CC[C@]43C)[C@@H]2C1 |  | Active |  | Non-Toxic |  | 
10 | CC1(C)CC[C@]2(C(=O)NCCNC(=O)c3ccc(OCc4ccccc4)cc3)[C@H](O)C[C@]3(C)C(=CC[C@@H]4[C@@]5(C)CC[C@H](O)C(C)(C)[C@@H]5CC[C@]43C)[C@@H]2C1 |  |  |  | Non-Toxic |  | 
11 | CC1(C)CC[C@]2(C(=O)NCCNC(=O)c3ccccc3O)CC[C@]3(C)C(=CC[C@@H]4[C@@]5(C)CC[C@H](O)C(C)(C)[C@@H]5CC[C@]43C)[C@@H]2C1 | 7.65 µM | Active | > 100 µM | Non-Toxic | 36 µM | 
12 | CC1(C)CC[C@]2(C(=O)NCCNC(=O)c3cc(O)cc(O)c3)[C@H](O)C[C@]3(C)C(=CC[C@@H]4[C@@]5(C)CC[C@H](O)C(C)(C)[C@@H]5CC[C@]43C)[C@@H]2C1 |  |  |  | Toxic |  | 
13 | CC1(C)CC[C@]2(C(=O)NCCNC(=O)c3cc(OCc4ccccc4)cc(OCc4ccccc4)c3)CC[C@]3(C)C(=CC[C@@H]4[C@@]5(C)CC[C@H](O)C(C)(C)[C@@H]5CC[C@]43C)[C@@H]2C1 |  |  |  | Non-Toxic |  | 
14 | CC1(C)CC[C@]2(C(=O)NCCNC(=O)c3cc(OCc4ccccc4)c(OCc4ccccc4)c(OCc4ccccc4)c3)CC[C@]3(C)C(=CC[C@@H]4[C@@]5(C)CC[C@H](O)C(C)(C)[C@@H]5CC[C@]43C)[C@@H]2C1 |  | Active |  | Non-Toxic |  | 
15 | C[C@H]1[C@H](C)CC[C@]2(C(=O)NCCNC(=O)c3cc(O)c(O)c(O)c3)CC[C@]3(C)C(=CC[C@@H]4[C@@]5(C)CC[C@H](O)C(C)(C)[C@@H]5CC[C@]43C)[C@H]12 |  |  |  | Toxic |  | 
16 | CC1(C)CC[C@]2(C(=O)NCCNC(=O)/C=C/c3ccc(O)cc3)[C@H](O)C[C@]3(C)C(=CC[C@@H]4[C@@]5(C)CC[C@H](O)C(C)(C)[C@@H]5CC[C@]43C)[C@@H]2C1 |  |  |  | Non-Toxic |  | 
17 | CC1(C)CC[C@]2(C(=O)NCCNC(=O)c3ccc(OCc4ccccc4)cc3)CC[C@]3(C)C(=CC[C@@H]4[C@@]5(C)CC[C@H](O)C(C)(C)[C@@H]5CC[C@]43C)[C@@H]2C1 |  |  |  | Non-Toxic |  | 
18 | C[C@H]1[C@H](C)CC[C@]2(C(=O)NCCNC(=O)/C=C/c3ccccc3)CC[C@]3(C)C(=CC[C@@H]4[C@@]5(C)CC[C@H](O)C(C)(C)[C@@H]5CC[C@]43C)[C@H]12 | 18.3 µM | Active | > 100 µM | Non-Toxic |  | 
19 | C=C(C)[C@@H]1CC[C@]2(C(=O)NCCNC(=O)c3ccc(O)cc3)CC[C@]3(C)[C@H](CC[C@@H]4[C@@]5(C)CC[C@H](O)C(C)(C)[C@@H]5CC[C@]43C)[C@@H]12 |  |  |  | Toxic |  | 
20 | CC1(C)CC[C@]2(C(=O)NCCNC(=O)c3ccc(O)cc3)[C@H](O)C[C@]3(C)C(=CC[C@@H]4[C@@]5(C)CC[C@H](O)C(C)(C)[C@@H]5CC[C@]43C)[C@@H]2C1 |  |  |  | Toxic |  | 
21 | C[C@H]1[C@H](C)CC[C@]2(C(=O)NCCNC(=O)c3ccc(O)cc3O)CC[C@]3(C)C(=CC[C@@H]4[C@@]5(C)CC[C@H](O)C(C)(C)[C@@H]5CC[C@]43C)[C@H]12 |  |  |  | Toxic |  | 
22 | C[C@H]1[C@H](C)CC[C@]2(C(=O)NCCNC(=O)c3cc(OCc4ccccc4)c(OCc4ccccc4)c(OCc4ccccc4)c3)CC[C@]3(C)C(=CC[C@@H]4[C@@]5(C)CC[C@H](O)C(C)(C)[C@@H]5CC[C@]43C)[C@H]12 | 32.9 µM | Active | > 100 µM | Non-Toxic |  | 
23 | CC1(C)CC[C@]2(C(=O)NCCNC(=O)c3cc(OCc4ccccc4)cc(OCc4ccccc4)c3)[C@H](O)C[C@]3(C)C(=CC[C@@H]4[C@@]5(C)CC[C@H](O)C(C)(C)[C@@H]5CC[C@]43C)[C@@H]2C1 |  |  |  | Non-Toxic |  | 
24 | CC1(C)CC[C@]2(C(=O)NCCNC(=O)/C=C/c3ccccc3)CC[C@]3(C)C(=CC[C@@H]4[C@@]5(C)CC[C@H](O)C(C)(C)[C@@H]5CC[C@]43C)[C@@H]2C1 |  |  |  | Toxic |  | 
25 | C=C(C)[C@@H]1CC[C@]2(C(=O)NCCNC(=O)c3cc(O)cc(O)c3)CC[C@]3(C)[C@H](CC[C@@H]4[C@@]5(C)CC[C@H](O)C(C)(C)[C@@H]5CC[C@]43C)[C@@H]12 |  |  |  | Toxic |  | 

Reference: ChEMBL document CHEMBL4411280, “Synthesis, structure activity relationship and in vitro anti-influenza virus activity of novel polyphenol-pentacyclic triterpene conjugates” (Eur J Med Chem, 2019)
